{
  "source": "paper PMC2704382",
  "about": "(Cell, 2009)",
  "key": {"[1]": {"tested_on": "GSK3β", "assay": "GSK3β surface plasmon resonance", "format": "binding", "conditions": "SPR, peptide 25 µM"}, "[2]": {"tested_on": "GSK3β", "assay": "In vitro GSK3β kinase assay", "format": "biochemical", "conditions": "for Inhibition of GSK3β: in vitro kinase assay"}, "[3]": {"tested_on": "LEF/TCF", "assay": "TCF reporter activity in DISC1 knockdown cells", "format": "cell-based"}, "[4]": {"tested_on": "DISC1 knockdown AHP cells", "assay": "BrdU incorporation in DISC1 knockdown AHP cells", "format": "cell-based", "summary_of_the_method": "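Lentivirus-transduced AHPs (GFP marker) seeded on polyornithine/fibronectin-coated coverslips and pulsed with BrdU (10 µM) in medium for 2 hours. Fixed in 4% paraformaldehyde and immunostained for BrdU. Five random fields and over 500 cells counted per experiment. Read-out is the percentage of GFP-positive cells also BrdU-positive.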"}, "[5]": {"tested_on": "neural progenitor proliferation in mouse embryonic brains", "assay": "BrdU labeling in shRNA electroporated embryonic brains", "format": "in vivo"}, "[6]": {"tested_on": "adult hippocampal progenitor proliferation in dentate gyrus", "format": "in vivo, mouse", "conditions": "2 mg/kg every other day for 2 weeks, n=5"}},
  "note": "Like-named read-outs stand apart in the source and are kept apart here.",
  "data": [
    {"molecule": "DISCtide-1: synthesized peptide from mDISC1 spanning amino acids 195 to 238 (PADIASLPGFQDTFTSSFSFIQLSLGAAGERGEAEGCLPSREAE)", "values": [
      {"measurement": "Percent theoretical maximal response", "setting": "[1]", "value": 197, "unit": "%"},
      {"measurement": "Potency of GSK3β inhibition compared with L803-mts", "setting": "[2]; dose-response curve, n=3", "value": "more potently than L803-mts"},
      {"measurement": "Dose dependence of inhibition of recombinant GSK3β catalytic activity", "setting": "[2]; in vitro", "value": "dose dependent"},
      {"measurement": "Inhibition of GSK3β", "setting": "[2]; 10 µM peptide", "value": "inhibited"}
    ]},
    {"molecule": "DISCtide2: 15-mer peptide that encompasses mDISC1 amino acids 211 to 225 (SFSFIQLSLGAAGER)", "values": [
      {"measurement": "Percent theoretical maximal response", "setting": "[1]", "value": 238, "unit": "%"},
      {"measurement": "Inhibition of GSK3β kinase activity", "setting": "[2]; data not shown, concentration not given", "value": "failed to inhibit"}
    ]},
    {"molecule": "Peptide-neg: synthesized peptide from mDISC1 spanning amino acids 40–77 (GYMRSTAGSGIGFLSPAVGMPHPSSAGLTGQQSQHSQS)", "values": [
      {"measurement": "Percent theoretical maximal response", "setting": "[1]", "value": 62, "unit": "%"},
      {"measurement": "Inhibition of GSK3β", "setting": "[2]; 80 µM peptide", "value": "did not inhibit"}
    ]},
    {"molecule": "Cc1c[nH]c(-c2cnc(NCCNc3ccc(C#N)cn3)nc2-c2ccc(Cl)cc2Cl)n1", "note": "[CHIR-99021]", "values": [
      {"measurement": "TCF activity", "setting": "[3]", "value": "rescued TCF activity in DISC1 knockdown cells to control levels"}
    ]},
    {"molecule": "Cn1cc(C2=C(c3ccc(Cl)cc3Cl)C(=O)NC2=O)c2ccccc21", "note": "[SB-216763]", "values": [
      {"measurement": "Cell proliferation evaluated by BrdU incorporation", "setting": "[4]", "value": "restored cell proliferation"},
      {"measurement": "TCF activity", "setting": "[3]", "value": "rescued TCF activity in DISC1 knockdown cells to control levels"},
      {"measurement": "BrdU labeling index", "setting": "[5]; DISC1 shRNA electroporated embryonic brains", "value": "rescued the BrdU labeling index"},
      {"measurement": "BrdU labeled cells", "setting": "[5]; control shRNA electroporated mouse embryonic brains", "value": "increased BrdU labeled cells"},
      {"measurement": "Number of BrdU positive cells", "setting": "[6]; DISC1 shRNA-1 injected mice", "value": "rescued the reduction in BrdU positive cells"},
      {"measurement": "Number of BrdU positive cells", "setting": "[6]; mice infected with control virus", "value": "significantly increased"}
    ]}
  ]
}
